Laboratory results from ChEMBL document CHEMBL3813637, “Synthesis and Antiproliferative and Metabolic Evaluations of Novel Securinine Derivatives” (ACS Med Chem Lett, 2016).

Columns and labels:
[1] = system: Plasma; assay: Metabolic stability in human plasma at 5 uM after 2 hrs by ZQ-LC-MS analysis; assay type: ADME, cell-free
How it was run: (§1)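 Compounds were incubated in rat, mouse and human plasma for 120 min at 37 °C. The result is reported as the percentage of parent compound remaining.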

[2] = Antiproliferative activity against human HCT116 cells assessed as reduction in cell viability at 10 uM after 72 hrs by ATPlite assay; assay type: functional; conditions: HCT-116, 72 h, read-out: GI
How it was run: (§2)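 HCT-116 human colon cancer cells exposed to compound for 72 h at 20, 10 or 1 μM. Growth inhibition is expressed as percentage relative to nontreated cells.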

[3] = system: Plasma; assay: Metabolic stability in mouse plasma at 5 uM after 2 hrs by ZQ-LC-MS analysis; assay type: ADME, cell-free; how it was run: as §1
[4] = Antiproliferative activity against human HCT116 cells assessed as reduction in cell viability at 1 uM after 72 hrs by ATPlite assay; assay type: functional; conditions: HCT-116, 72 h, read-out: GI; how it was run: as §2
[5] = system: Plasma; assay: Metabolic stability in rat plasma at 5 uM after 2 hrs by ZQ-LC-MS analysis; assay type: ADME, cell-free; how it was run: as §1
[6] = system: A549; assay: Antiproliferative activity against human A549 cells assessed as reduction in cell viability after 72 hrs by ATPlite assay; assay type: functional, cell-based; conditions: A549, 72 h
How it was run: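 IC50 values were determined on a panel of four human cancer lines (HCT-116, A-549, HL-60, A-375), with camptothecin and etoposide as reference compounds.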

[7] = Antiproliferative activity against human HCT116 cells assessed as reduction in cell viability at 20 uM after 72 hrs by ATPlite assay; assay type: functional; conditions: HCT-116, 72 h, read-out: GI; how it was run: as §2
[8] = Antiproliferative activity against human HL60 cells assessed as reduction in cell viability after 72 hrs by ATPlite assay; assay type: functional, cell-based; conditions: HL-60, 72 h
How it was run: (§3)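 IC50 determined in human cancer cell lines (HCT-116, A-375 melanoma, HL-60, A-549). Camptothecin and etoposide served as reference compounds.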

[9] = Antiproliferative activity against human HCT116 cells assessed as reduction in cell viability after 72 hrs by ATPlite assay; assay type: functional, cell-based; conditions: HCT-116, 72 h; how it was run: as §3
[10] = Metabolic stability in mouse liver microsomes at 2 uM after 1 hr by ZQ-LC-MS analysis; assay type: ADME
[11] = system: Liver microsome; assay: Metabolic stability in human liver microsomes at 2 uM after 1 hr by ZQ-LC-MS analysis; assay type: ADME
[12] = system: Liver microsome; assay: Metabolic stability in rat liver microsomes at 2 uM after 1 hr by ZQ-LC-MS analysis; assay type: ADME
[13] = system: A-375; assay: Antiproliferative activity against human A375 cells assessed as reduction in cell viability after 72 hrs by ATPlite assay; assay type: functional, cell-based; conditions: A-375, 72 h; how it was run: as §3

SMILES | Stability [1] | inhibition of growth at 10 µM [2] | Stability [3] | inhibition of growth at 1 µM [4] | Stability [5] | IC50 [6] | inhibition of growth at 20 µM [7] | IC50 [8] | IC50 [9] | Stability [10] | Stability [11] | Stability [12] | IC50 [13]
O=C1C=C2C=C[C@@H]3C[C@@]2(O1)[C@H]1CCCCN31 [SECURININE] | Stable | 50.6% | Stable | 7.6% | Stable | > 10000 nM | 90.7% | > 10000 nM | > 10000 nM | Unstable | Stable | Unstable | 
CN(C)c1ccc(C#CC2=C[C@@H]3C[C@@]4(OC(=O)C=C24)[C@H]2CCCCN32)cc1 | Unstable | 100% | Unstable | 99.7% | Unstable | 600 nM | 100% | 420 nM | 420 nM | Unstable | Unstable | Unstable | 170 nM
